Data: PMC3767132 (Organic & biomolecular chemistry, 2012)
Like-named read-outs stand apart in the source and are kept apart here.

What was measured:
hMetAP1 = hMetAP1 (Homo sapiens, UniProt P53582); experiment: human MetAP1 enzyme assay; type: biochemical; conditions: for IC50: 10 μM Co2+
HeLa = HeLa proliferation assay, 3H-T uptake; type: cell-based; conditions: for IC50: Homo sapiens, HeLa, read-out: IC50 3H-T Uptake HeLa
hMetAP2 = hMetAP2 (Homo sapiens, UniProt P50579); experiment: human MetAP2 enzyme assay; type: biochemical
[1] = Metal complexation by UV-vis spectra in MetAP assay buffer; type: physicochemical; conditions: 10 μM in MetAP assay buffer
Procedure, shortened: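 UV–vis absorption spectra recorded for the test compound at 10 μM in MetAP assay buffer, without and with metal ions. Metals were added as MnCl2 or CoCl2 at 10 μM, a buffer and metal level chosen to emulate the enzyme assay. Complexation was read as shifts in λmax and changes in band intensity.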

HFF = HFF cell-viability assay using calcein-AM; type: cell-based, human; conditions: for IC50: Homo sapiens, HFF, read-out: IC50 Calcein-AM HFF
HUVEC [2] = experiment: DCF-DA assay of ROS levels in HUVEC; type: cell-based, human; conditions: HUVEC treated with 10 μM, data not shown
SIRT1 = experiment: Immunoblot of Ac-p53; type: cell-based, human; conditions: for Immunoblot Ac-p53: compound treated HUVEC lysates, 24 h, signal relative to DMSO = 1.0
Procedure, shortened: (§1)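 HUVEC were exposed to test compound for 24 h, typically at 5 μM (some up to 10 μM), with DMSO as negative control. Lysates were immunoblotted for Met-14-3-3γ, 14-3-3γ, Ac-p53 and total p53. Band densities were taken as Met-14-3-3γ/14-3-3γ and Ac-p53/p53 per lane, relative to DMSO = 1.0. Ac-p53 was scored −(<2.0), +(2.0–7.0), ++(7.1–11.6), +++(>11.6).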

Jurkat-T = experiment: Jurkat T proliferation assay, 3H-T uptake; type: cell-based; conditions: for IC50: Homo sapiens, Jurkat, read-out: IC50 3H-T Uptake Jurkat-T
MetAP = experiment: Immunoblot of Met-14-3-3γ; type: cell-based, human; conditions: for Immunoblot Met-14-3-3γ: compound treated HUVEC lysates, 24 h, signal relative to DMSO = 1.0
Procedure, shortened: as §1

HUVEC [3] = experiment: HUVEC proliferation assay using [3H]-thymidine incorporation; type: cell-based, human
HUVEC [4] = experiment: HUVEC cell-viability assay using calcein-AM; type: cell-based, human; conditions: for IC50: Homo sapiens, HUVEC, read-out: IC50 Calcein-AM HUVEC
HUVEC [5] = experiment: Cytotoxicity seen on treatment of HUVEC for immunoblotting; type: cell-based, human; conditions: 0.5 μM for 24 h
sirtuin 1 (SIRT1) = conditions: read-out: IC50 SIRT1; cited from earlier work
[6] = Homo sapiens, HUVEC, read-out: IC50 HUVEC
[7] = Homo sapiens, HUVEC, read-out: IC50 HUVEC, proliferation, 3H-T uptake
[8] = read-out: IC50 hMetAP1, enzyme assay
[9] = read-out: IC50 hMetAP2, enzyme assay, 10 μM Mn2+
[10] = up to 10 μM, HUVEC, data not shown

Sequence of hMetAP2 (P50579 whole entry): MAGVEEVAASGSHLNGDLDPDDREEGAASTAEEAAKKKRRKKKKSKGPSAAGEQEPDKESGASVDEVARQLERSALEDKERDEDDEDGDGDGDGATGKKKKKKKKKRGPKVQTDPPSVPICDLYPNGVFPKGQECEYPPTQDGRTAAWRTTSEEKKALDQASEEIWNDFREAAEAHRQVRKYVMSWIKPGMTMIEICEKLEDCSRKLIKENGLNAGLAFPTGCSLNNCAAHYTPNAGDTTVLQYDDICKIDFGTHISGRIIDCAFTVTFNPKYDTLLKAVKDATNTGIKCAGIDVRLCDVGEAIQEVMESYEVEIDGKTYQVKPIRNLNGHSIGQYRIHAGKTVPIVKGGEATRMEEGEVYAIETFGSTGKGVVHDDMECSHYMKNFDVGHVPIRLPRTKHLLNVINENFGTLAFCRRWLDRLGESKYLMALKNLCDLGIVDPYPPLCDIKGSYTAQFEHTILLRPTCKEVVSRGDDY

Row | Structure (SMILES) | IC50 (hMetAP1; IC50 hMetAP1, enzyme assay) [µM] | IC50 (HeLa) [nM] | IC50 (hMetAP2) [µM] | b = bottom value of the curve, Calcein-AM HFF (HFF) [%] | IC50 (HFF) [µM] | Immunoblot Ac-p53 (SIRT1) | IC50 (Jurkat-T) [nM] | Immunoblot Met-14-3-3γ (MetAP) | IC50 (HUVEC [3]; [6]) [nM] | IC50 (HUVEC [4]) [nM] | complexation with Mn2+ and Co2+ ions (UV-vis) [1] | other results
1 | O=Nc1ccc(O)c2ncccc12 [Entry 33, 5-nitrosoquinolin-8-ol] | > 15 | 640 ± 200 | > 50 | 17 | 9.08 ± 1.2 | + (+, 2.0–7.0) | 360 ± 70 | − (−, >1.5) | 364 ± 200 | 3720 ± 800 | – | affinity for Mn2+ (UV-vis) [1]: very little affinity; ROS levels (DCF-DA) (HUVEC [2]): failed to observe any significant increase
2 | O=C(Nc1cc(Cl)cc(Cl)c1)Oc1ccc(Cl)c2cccnc12 [Entry 24, 5-Chloroquinolin-8-yl 3,5-dichlorophenylcarbamate] | > 15 | – | 0.024 ± 0.007 | 17 | 2.69 ± 0.5 | – | – | – | – | 746 ± 190 | lack of complexation | cytotoxicity in HUVEC (HUVEC [5]): not enough cells were left; IC50 (HUVEC [3]; [7]): 324 ± 60 nM
3 | O=[N+]([O-])c1ccc(O)c2ncccc12 [Entry 5, Nitroxoline, reference compound] | – | 3970 ± 900 | – | 21 | 3.69 ± 1 | ++ (++, 7.1–11.6) | 1580 ± 300 | + (+, ≥1.5) | – | 5130 ± 1200 | – | inhibition at 10 µM (hMetAP2; read-out: inhibition of MetAP2 activity in HTS): > 90%; IC50 (sirtuin 1 (SIRT1)): 20.2 µM; IC50 (HUVEC [3]; [7]): 1900 ± 300 nM
4 | Cc1ccc(S(=O)(=O)Nc2ccc(N=O)c3cccnc23)cc1 [Entry 54, 4-methyl-N-(5-nitrosoquinolin-8-yl)benzene-sulfonamide] | 10.5 ± 0.9 | 590 ± 100 | > 15 | 22 | 0.782 ± 0.13 | − (−, <2.0) | 450 ± 50 | + (+, ≥1.5) | 204 ± 20 | 1320 ± 200 | formation of chelates | b = bottom value in the dose-response curve, hMetAP1 (hMetAP1; noted only when above 15%): 18%
5 | O=C(Nc1ccc(O)c2ncccc12)c1ccccc1 [Entry 40] | – | – | – | – | – | +++ (+++, >11.6) | – | + (+, ≥1.5) | – | – | signs of complex formation | IC50 (hMetAP1; [8]): 6.45 µM; IC50 (hMetAP2; [9]): > 40 µM; IC50 (HUVEC [3]; read-out: IC50 HUVEC, proliferation, 3H-T uptake): 789 ± 110 nM
6 | CN(C)S(=O)(=O)Oc1ccc([N+](=O)[O-])c2cccnc12 [Entry 48, 5-nitroquinolin-8-yl dimethylsulfamate] | – | 2410 ± 800 | – | 23 | 2.26 ± 0.3 | +++ (+++, >11.6) | 1730 ± 200 | + (+, ≥1.5) | 770 ± 100 | 4210 ± 1400 | does form chelates | IC50 (hMetAP1; [8]): > 15 µM; IC50 (hMetAP2; [9]): 0.057 ± 0.015 µM; concentration of maximal sirtuin inhibition (biphasic mode) (SIRT1; HUVEC immunoblot, Ac-p53): around 2 μM
7 | Nc1ccc(O)c2ncccc12 [Entry 34, 5-aminoquinolin-8-ol] | 8.92 ± 1.2 | 2360 ± 500 | 11.9 | 38 | 37.3 ± 2.1 | − (−, <2.0) | 1280 ± 300 | − (−, >1.5) | 218 ± 40 | 1840 | – | more potent against HUVEC than HeLa (HeLa; 3H-T uptake): about 8 times; b = bottom value in the dose-response curve, hMetAP2 (hMetAP2; noted only when above 15%): 26%; selectivity for HUVEC inhibition than HFF (HFF; calcein-AM): ~30 times; effect on the levels of Ac-p53 (SIRT1; [10]): no effect; more potent against HUVEC than Jurkat T (Jurkat-T; 3H-T uptake): about 8 times; effect on the levels of Met-14-3-3γ (MetAP; [10]): no effect; b = bottom value of the curve, Calcein-AM HUVEC (HUVEC [4]): 19%
